test system: SF-539; test: Growth inhibition of human SF-539 cells assessed as cell growth at 100 uM incubated for 48 hrs by sulforhodamine B assay relative to control; assay type: functional; details: read-out: Activity

Question: `Cc1ccc(NC(=O)c2sc3nc4c(cc3c2N)C(=O)CCC4)cc1C` was tested. Which growth at 100 µM did it give?
Answer: 7%

test system: MDA-MB-231; test: Growth inhibition of human MDA-MB-231 cells assessed as cell growth at 100 uM incubated for 48 hrs by sulforhodamine B assay relative to control; assay type: functional; details: read-out: Activity

Question: How did the growth at 100 µM turn out when `Cc1ccc(NC(=O)c2sc3nc4c(cc3c2N)C(=O)CCC4)cc1C` was run?
Answer: 24%

test system: UO-31; test: Growth inhibition of human UO-31 cells assessed as cell growth at 100 uM incubated for 48 hrs by sulforhodamine B assay relative to control; assay type: functional; details: read-out: Activity

Question: `Cc1ccc(NC(=O)c2sc3nc4c(cc3c2N)C(=O)CCC4)cc1C` was tested. Which growth at 100 µM did it give?
Answer: 16%

test system: MDA-MB-468; test: Growth inhibition of human MDA-MB-468 cells assessed as cell growth at 0.1 uM incubated for 48 hrs by sulforhodamine B assay relative to control; assay type: functional; details: read-out: Activity

Question: For `Cc1ccc(NC(=O)c2sc3nc4c(cc3c2N)C(=O)CCC4)cc1C`, which growth at 0.1 µM is on record?
Answer: 83%

test system: A498; test: Growth inhibition of human A498 cells incubated for 48 hrs by sulforhodamine B assay; assay type: functional; details: not given
Summary of the method: (§1)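 NCI Developmental Therapeutics Program NCI60 panel. Compounds that were active in the 10 µM one-dose screen went on to dose–response testing. Growth at each concentration is expressed relative to untreated control (100%). GI50 (concentration giving 50% of maximal inhibition of proliferation) and TGI (concentration giving total growth inhibition) were derived from the curves.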

Question: Which GI50 does the source give for `Cc1ccc(NC(=O)c2sc3nc4c(cc3c2N)C(=O)CCC4)cc1C` here?
Answer: 198 nM

same assay, conditions: read-out: LC50 (the source's name)

Question: Which CC50 does the source give for `Cc1ccc(NC(=O)c2sc3nc4c(cc3c2N)C(=O)CCC4)cc1C` here?
Answer: > 100 µM

test system: A549; test: Growth inhibition of human A549/ATCC cells assessed as cell growth at 100 uM incubated for 48 hrs by sulforhodamine B assay relative to control; assay type: functional; details: read-out: Activity; summary of the method: as §1

Question: With `Cc1ccc(NC(=O)c2sc3nc4c(cc3c2N)C(=O)CCC4)cc1C` as the molecule, how does the growth at 100 µM read?
Answer: 13%

test system: SF-268; test: Growth inhibition of human SF-268 cells assessed as cell growth at 100 uM incubated for 48 hrs by sulforhodamine B assay relative to control; assay type: functional; details: read-out: Activity

Question: For `Cc1ccc(NC(=O)c2sc3nc4c(cc3c2N)C(=O)CCC4)cc1C`, which growth at 100 µM is on record?
Answer: 14%

test system: SW-620; test: Growth inhibition of human SW-620 cells incubated for 48 hrs by sulforhodamine B assay; assay type: functional; details: not given
Summary of the method: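 NCI DTP 60-line human tumour panel. Dose-response curves were run only for ligands active in the initial 10 µM screen. GI50 (concentration giving 50% of maximal inhibition of proliferation) and TGI (concentration giving total growth inhibition) were derived from these curves.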

Question: How did the GI50 turn out when `Cc1ccc(NC(=O)c2sc3nc4c(cc3c2N)C(=O)CCC4)cc1C` was run?
Answer: 400 nM

Question: And the LC50 (concentration killing 50% of cells)?
Answer: > 100 µM

Question: What about the TGI of the same molecule?
Answer: > 100 µM

test system: K562; test: Growth inhibition of human K562 cells assessed as cell growth at 100 uM incubated for 48 hrs by sulforhodamine B assay relative to control; assay type: functional; details: read-out: Activity

Question: `Cc1ccc(NC(=O)c2sc3nc4c(cc3c2N)C(=O)CCC4)cc1C` was tested. Which growth at 100 µM did it give?
Answer: -4%

test system: CCRF-CEM; test: Growth inhibition of human CCRF-CEM cells incubated for 48 hrs by sulforhodamine B assay; assay type: functional; details: not given; summary of the method: as §1

Question: What does the source list for `Cc1ccc(NC(=O)c2sc3nc4c(cc3c2N)C(=O)CCC4)cc1C`?
Answer: GI50: 334 nM; LC50: > 100 µM; TGI: ≥ 100 µM

test system: HCC 2998; test: Growth inhibition of human HCC 2998 cells assessed as cell growth at 1 uM incubated for 48 hrs by sulforhodamine B assay relative to control; assay type: functional; details: read-out: Activity; summary of the method: as §1

Question: With `Cc1ccc(NC(=O)c2sc3nc4c(cc3c2N)C(=O)CCC4)cc1C` as the molecule, how does the growth at 1 µM read?
Answer: 57%

test system: SNB-75; test: Growth inhibition of human SNB-75 cells assessed as cell growth at 0.01 uM incubated for 48 hrs by sulforhodamine B assay relative to control; assay type: functional; details: read-out: Activity

Question: How did the growth at 0.01 µM turn out when `Cc1ccc(NC(=O)c2sc3nc4c(cc3c2N)C(=O)CCC4)cc1C` was run?
Answer: 78%

test system: SNB-19; test: Growth inhibition of human SNB-19 cells assessed as cell growth at 1 uM incubated for 48 hrs by sulforhodamine B assay relative to control; assay type: functional; details: read-out: Activity

Question: `Cc1ccc(NC(=O)c2sc3nc4c(cc3c2N)C(=O)CCC4)cc1C` was tested. Which growth at 1 µM did it give?
Answer: 37%

test system: COLO 205; test: Growth inhibition of human COLO 205 cells assessed as cell growth at 1 uM incubated for 48 hrs by sulforhodamine B assay relative to control; assay type: functional; details: read-out: Activity; summary of the method: as §1

Question: `Cc1ccc(NC(=O)c2sc3nc4c(cc3c2N)C(=O)CCC4)cc1C` was tested. Which growth at 1 µM did it give?
Answer: -13%

test system: BT-549; test: Growth inhibition of human BT-549 cells assessed as cell growth at 1 uM incubated for 48 hrs by sulforhodamine B assay relative to control; assay type: functional; details: read-out: Activity

Question: With `Cc1ccc(NC(=O)c2sc3nc4c(cc3c2N)C(=O)CCC4)cc1C` as the molecule, how does the growth at 1 µM read?
Answer: 49%

test system: NCI-H522; test: Growth inhibition of human NCI-H522 cells assessed as cell growth at 1 uM incubated for 48 hrs by sulforhodamine B assay relative to control; assay type: functional; details: read-out: Activity

Question: With `Cc1ccc(NC(=O)c2sc3nc4c(cc3c2N)C(=O)CCC4)cc1C` as the molecule, how does the growth at 1 µM read?
Answer: 1%

test system: SK-OV-3; test: Growth inhibition of human SK-OV-3 cells assessed as cell growth at 100 uM incubated for 48 hrs by sulforhodamine B assay relative to control; assay type: functional; details: read-out: Activity

Question: Which growth at 100 µM does the source give for `Cc1ccc(NC(=O)c2sc3nc4c(cc3c2N)C(=O)CCC4)cc1C` here?
Answer: 8%

test system: TK-10; test: Growth inhibition of human TK-10 cells assessed as cell growth at 1 uM incubated for 48 hrs by sulforhodamine B assay relative to control; assay type: functional; details: read-out: Activity

Question: How did the growth at 1 µM turn out when `Cc1ccc(NC(=O)c2sc3nc4c(cc3c2N)C(=O)CCC4)cc1C` was run?
Answer: 52%

test system: OVCAR-3; test: Growth inhibition of human OVCAR-3 cells assessed as cell growth at 0.1 uM incubated for 48 hrs by sulforhodamine B assay relative to control; assay type: functional; details: read-out: Activity

Question: For `Cc1ccc(NC(=O)c2sc3nc4c(cc3c2N)C(=O)CCC4)cc1C`, which growth at 0.1 µM is on record?
Answer: 101%

test system: MDA-MB-468; test: Growth inhibition of human MDA-MB-468 cells incubated for 48 hrs by sulforhodamine B assay; assay type: functional; details: not given
Summary of the method: (§2)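 NCI60 panel at the NCI Developmental Therapeutics Program. Only compounds active in the 10 µM screen went to dose-response testing. GI50, the concentration giving 50% of maximal inhibition of proliferation, and TGI, the concentration giving total growth inhibition, were derived from the dose-response curves.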

Question: Which GI50 does the source give for `Cc1ccc(NC(=O)c2sc3nc4c(cc3c2N)C(=O)CCC4)cc1C` here?
Answer: 229 nM

same assay, conditions: read-out: LC50 (the source's name)

Question: For `Cc1ccc(NC(=O)c2sc3nc4c(cc3c2N)C(=O)CCC4)cc1C`, which CC50 is on record?
Answer: > 100 µM

test system: DU-145; test: Growth inhibition of human DU-145 cells incubated for 48 hrs by sulforhodamine B assay; assay type: functional; details: not given; summary of the method: as §1

Question: Which GI50 does the source give for `Cc1ccc(NC(=O)c2sc3nc4c(cc3c2N)C(=O)CCC4)cc1C` here?
Answer: 602 nM

Question: What about the TGI of the same molecule?
Answer: > 100 µM

same assay, conditions: read-out: LC50 (the source's name)

Question: For `Cc1ccc(NC(=O)c2sc3nc4c(cc3c2N)C(=O)CCC4)cc1C`, which CC50 is on record?
Answer: > 100 µM

test system: SK-MEL-28; test: Growth inhibition of human SK-MEL-28 cells assessed as cell growth at 0.1 uM incubated for 48 hrs by sulforhodamine B assay relative to control; assay type: functional; details: read-out: Activity

Question: How did the growth at 0.1 µM turn out when `Cc1ccc(NC(=O)c2sc3nc4c(cc3c2N)C(=O)CCC4)cc1C` was run?
Answer: 87%

test system: OVCAR-3; test: Growth inhibition of human OVCAR-3 cells assessed as cell growth at 100 uM incubated for 48 hrs by sulforhodamine B assay relative to control; assay type: functional; details: read-out: Activity

Question: Which growth at 100 µM does the source give for `Cc1ccc(NC(=O)c2sc3nc4c(cc3c2N)C(=O)CCC4)cc1C` here?
Answer: -23%

test system: SNB-19; test: Growth inhibition of human SNB-19 cells assessed as cell growth at 0.1 uM incubated for 48 hrs by sulforhodamine B assay relative to control; assay type: functional; details: read-out: Activity

Question: For `Cc1ccc(NC(=O)c2sc3nc4c(cc3c2N)C(=O)CCC4)cc1C`, which growth at 0.1 µM is on record?
Answer: 88%

test system: HOP-62; test: Growth inhibition of human HOP-62 cells assessed as cell growth at 100 uM incubated for 48 hrs by sulforhodamine B assay relative to control; assay type: functional; details: read-out: Activity

Question: How did the growth at 100 µM turn out when `Cc1ccc(NC(=O)c2sc3nc4c(cc3c2N)C(=O)CCC4)cc1C` was run?
Answer: 28%

test system: SF-295; test: Growth inhibition of human SF-295 cells assessed as cell growth at 0.1 uM incubated for 48 hrs by sulforhodamine B assay relative to control; assay type: functional; details: read-out: Activity

Question: How did the growth at 0.1 µM turn out when `Cc1ccc(NC(=O)c2sc3nc4c(cc3c2N)C(=O)CCC4)cc1C` was run?
Answer: 85%

test system: OVCAR-4; test: Growth inhibition of human OVCAR-4 cells assessed as cell growth at 1 uM incubated for 48 hrs by sulforhodamine B assay relative to control; assay type: functional; details: read-out: Activity

Question: For `Cc1ccc(NC(=O)c2sc3nc4c(cc3c2N)C(=O)CCC4)cc1C`, which growth at 1 µM is on record?
Answer: 42%

test system: SK-MEL-5; test: Growth inhibition of human SK-MEL-5 cells assessed as cell growth at 0.01 uM incubated for 48 hrs by sulforhodamine B assay relative to control; assay type: functional; details: read-out: Activity

Question: Which growth at 0.01 µM does the source give for `Cc1ccc(NC(=O)c2sc3nc4c(cc3c2N)C(=O)CCC4)cc1C` here?
Answer: 95%

test system: NCI-H226; test: Growth inhibition of human NCI-H226 cells assessed as cell growth at 0.1 uM incubated for 48 hrs by sulforhodamine B assay relative to control; assay type: functional; details: read-out: Activity

Question: For `Cc1ccc(NC(=O)c2sc3nc4c(cc3c2N)C(=O)CCC4)cc1C`, which growth at 0.1 µM is on record?
Answer: 88%

test system: HOP-92; test: Growth inhibition of human HOP-92 cells assessed as cell growth at 1 uM incubated for 48 hrs by sulforhodamine B assay relative to control; assay type: functional; details: read-out: Activity

Question: Which growth at 1 µM does the source give for `Cc1ccc(NC(=O)c2sc3nc4c(cc3c2N)C(=O)CCC4)cc1C` here?
Answer: 29%

test system: HCT-116; test: Growth inhibition of human HCT-116 cells incubated for 48 hrs by sulforhodamine B assay; assay type: functional; details: not given; summary of the method: as §2

Question: What does the source list for `Cc1ccc(NC(=O)c2sc3nc4c(cc3c2N)C(=O)CCC4)cc1C`?
Answer: GI50: 527 nM; LC50 (concentration killing 50% of cells): > 100 µM; TGI: > 100 µM

test system: MCF7; test: Growth inhibition of human MCF7 cells assessed as cell growth at 1 uM incubated for 48 hrs by sulforhodamine B assay relative to control; assay type: functional; details: read-out: Activity

Question: For `Cc1ccc(NC(=O)c2sc3nc4c(cc3c2N)C(=O)CCC4)cc1C`, which growth at 1 µM is on record?
Answer: 18%

test system: RPMI-8226; test: Growth inhibition of human RPMI-8226 cells assessed as cell growth at 100 uM incubated for 48 hrs by sulforhodamine B assay relative to control; assay type: functional; details: read-out: Activity

Question: How did the growth at 100 µM turn out when `Cc1ccc(NC(=O)c2sc3nc4c(cc3c2N)C(=O)CCC4)cc1C` was run?
Answer: -9%

test system: ACHN; test: Growth inhibition of human ACHN cells assessed as cell growth at 100 uM incubated for 48 hrs by sulforhodamine B assay relative to control; assay type: functional; details: read-out: Activity

Question: How did the growth at 100 µM turn out when `Cc1ccc(NC(=O)c2sc3nc4c(cc3c2N)C(=O)CCC4)cc1C` was run?
Answer: 12%
